Shown are actives, neighbours in structure and some others; about 2.7% of the full set was active somewhere.
ABCB1 block – inhibitors of human ABCB1 transporter, ABCG2 counter-screen | CCRF-Adr cells, JC-1 efflux, flow cytometry | 0.067% of 190,000 active | AID 1326 | P08183 | inhibition, % at 6.6 µM; in the data active = inhibition above about 40%;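 also: 0% = vehicle and 100% = reference inhibitor; higher value means more JC-1 retained so stronger ABCB1 efflux block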
ABCG2 block – human ABCG2 inhibition, ABCB1 as counter-screen; AID 1325; inhibition, % at 6.6 µM; IgMXP3 cells, JC-1 efflux, flow cytometry; Q9UNQ0; 0.1% of 190,000 active;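 active = inhibition above 80%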;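 also: 0% = DMSO and 100% = nicardipine control wells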
Target sequence (Q9UNQ0 whole entry, looked up): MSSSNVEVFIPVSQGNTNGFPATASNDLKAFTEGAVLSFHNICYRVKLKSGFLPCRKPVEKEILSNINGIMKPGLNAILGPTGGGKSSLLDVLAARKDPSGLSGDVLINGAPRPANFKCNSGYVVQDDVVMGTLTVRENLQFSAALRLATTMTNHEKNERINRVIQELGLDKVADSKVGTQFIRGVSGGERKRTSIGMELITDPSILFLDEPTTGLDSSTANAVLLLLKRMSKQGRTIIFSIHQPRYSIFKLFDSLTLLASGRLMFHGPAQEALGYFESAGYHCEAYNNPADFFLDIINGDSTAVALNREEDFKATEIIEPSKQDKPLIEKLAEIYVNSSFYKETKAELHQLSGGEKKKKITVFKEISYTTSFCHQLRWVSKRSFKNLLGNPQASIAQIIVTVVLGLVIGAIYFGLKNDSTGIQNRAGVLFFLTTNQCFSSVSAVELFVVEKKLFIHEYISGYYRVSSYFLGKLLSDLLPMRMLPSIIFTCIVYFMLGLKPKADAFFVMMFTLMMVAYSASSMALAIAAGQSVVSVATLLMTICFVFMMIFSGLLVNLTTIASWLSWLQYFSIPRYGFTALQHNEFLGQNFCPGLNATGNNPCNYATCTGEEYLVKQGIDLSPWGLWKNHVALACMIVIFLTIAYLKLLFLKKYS
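Times: 10 min at 25 °C | Test system: Two drug-resistant human cell lines, ABCG2 and ABCB1 | Quantity: 3 million cells/mL final, two lines in 1:1 ratio | Signal: Flow cytometry, 530 nm JC-1 signal | Dosing: Compound at 6.6 µM | Controls: Nicardipine and DMSO wells | Reagent: JC-1 as fluorescent efflux pump substrate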
FLuc inh counter – Photinus pyralis luciferase inhibition counter-screen | 1.5% of 200,000 active | inhibition, % at 10 µM | AID 1006 | ATPLite firefly luciferase biochemical luminescence, 10 min | P08659;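 active = inhibition above about 50% when tested at 10 µM, limit read from the data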
Redox H2O2 prof – compounds producing H2O2 with reducing agent – biochemical, NIH compound library profiling, artefact control for MLSCN library redox annotation, primary screen; AID 878; activation, % at 10 µM; DTT-dependent redox cycling H2O2, phenol red/HRP absorbance; 100% = 100 µM peroxide control, 0% = buffer; 0.03% of 200,000 active;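 active = activation of at least 50% relative to the plate's high and low controls in the primary single-dose screen; inactive = activation below 50%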;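 also: compound incubated with DTT at 0.8 mM final as the reducing agent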
Measles CPE – protection of cells from measles virus; protection (pct of control), % at 4 µM; Measles virus-infected cells, CPE protection, absorbance; 1.5% of 140,000 active; in the data active = protection mostly above about 24%, no sharp cut-off; inactive = mostly below about 26%
FLuc act counter – affects firefly luciferase, flagging false hits in luciferase stimulation screens; P08659; ATPlite luciferase biochemical, luminescence, 10 min; 0 = ATP-free wells, 1 = DMSO control; activation factor at 10 µM; 200,000 tested, under 10 active;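 active = luciferase activation factor, scaled between plate controls, of at least 2 with compound at 10 µM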
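System: luciferase plus luciferin reagent, cell-free; medium: PBS as buffer for the ATP substrate; dosing: test compounds dosed from 2 mM stocks in 100% DMSO; timing: 10 min post-reagent at room temperature; measured by: luminescence measurement of luciferase light output; evaluation: luciferase activation, seen as luminescence increase over controls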
* = called active by the depositor; . = not tested or not shown.

SMILES	ABCB1 block	ABCG2 block	FLuc inh counter	Redox H2O2 prof	Measles CPE	FLuc act counter
Cn1c(=O)[nH]c(=O)c2c1nc(N1CCOCC1)n2CC(=O)c1ccccc1	0.0	1.3	-0.1	-0.8	.	1
O=C(Cn1ccc([N+](=O)[O-])n1)Nc1ccccn1	-0.6	0.0	-5.1	0.2	.	1.1
Cc1cc(NC(=O)CN2C(=O)NC(C)(c3ccc(Cl)cc3)C2=O)no1 (configuration not stated)	0.0	-1.1	-1.1	-1.1	.	1
CCCOc1ccc(C(C)=O)cc1CSCCC#N	0.3	15.8	-9.0	0.8	40.0*	1.1
O=C(/C=C/c1ccc(Cl)cc1Cl)c1nc2ccccc2[nH]1	0.4	2.0	66.3*	-3.4	19.2	0.3
O=C(Nc1ccc(O)c(-c2nc3ccccc3o2)c1)C1(c2ccc(Br)cc2)CCCC1	-0.1	8.2	-8.1	1.0	8.9	1.1
O=C(Cc1c[nH]c2ccccc12)NCc1ccc2c(c1)OCO2	0.8	6.7	5.2	1.9	3.5	0.9
N/C(=N\OC(=O)/C=C/c1ccccc1)c1ccccn1	0.3	7.9	82.2*	-2.0	.	0.2
Cc1ccc([N+](=O)[O-])cc1-c1ccc(/C=N/NC(=O)c2cc3c(ccc4ccccc43)o2)o1	-0.6	-0.1	-2.5	-3.2	11.2	1
CC(=O)N/C(=C\c1cccs1)C(=O)O	0.3	1.5	-8.0	0.0	.	1.1
Cc1ccc(Nc2nc(CSc3nnc(-c4ccccc4C)n3C)cs2)cc1	2.6	13.0	64.2*	0.3	1.8	0.4
Cc1cc(C)n(-c2c(C)[nH]c3ccccc23)n1	0.9	3.2	-6.7	-0.1	.	1.1
Cc1cc(NO)c(C(C)C)cc1N=O	-0.1	-0.1	-9.2	0.7	6.2	1.1
CCOC(=O)CN1C(=O)SC(CC(=O)Nc2nccs2)C1=O (configuration not stated)	0.2	0.4	-3.1	0.1	36.4*	1
CN(C)c1ccc(NC(=O)c2sc(SCC(=O)Nc3nccs3)nc2N)cc1	0.2	0.8	54.7*	-0.3	9.0	0.5
Cc1ccc(Nc2nc(CSc3nnnn3C)cs2)cc1	0.5	2.2	61.5*	2.9	5.8	0.4
COc1ccc(C(=O)Nc2sc3c(c2C(=O)O)CC(C)(C)OC3)cc1	-0.5	4.4	11.2	-0.4	3.2	0.9
Cc1ccc(NC(=O)C2C(=O)N(C)c3ccccc32)cc1 (configuration not stated)	.	-1.9	76.3*	-0.5	7.6	0.2
CCOc1ccc(/C(O)=C2/C(=O)C(=O)N(CC3CCCO3)C2c2ccco2)cc1 (configuration not stated)	-0.1	0.0	-4.6	-2.4	26.1	1
CC1CC(=O)c2cnc(NCC3CCCO3)nc2C1 (configuration not stated)	0.0	2.6	0.2	2.5	2.5	1
C#CCN(C(=O)CC1C(=O)NCCN1C/C=C/c1ccccc1)C1CCCCC1 (configuration not stated)	0.3	0.5	-5.6	-0.2	.	1.1
Cc1cc(C)c2c(c1)cc(C)c1nnc(SCC(=O)Nc3ccc(S(=O)(=O)N4CCCCC4)cc3)n12	2.7	6.5	-2.4	0.0	50.2*	1
CCOC(=O)c1csc(NC(=O)c2cc(=O)c3ccccc3o2)n1	-0.2	0.1	16.6	-1.0	.	0.8
COc1ccc(OCCC(=O)OCc2c(C)noc2C)cc1	0.7	7.0	-2.5	0.6	35.1*	1
N#Cc1c(NC(=O)c2ccccc2)sc2c1CCCCC2	1.2	4.5	55.3*	0.2	10.2	0.4
SMILES	ABCB1 block	ABCG2 block	FLuc inh counter	Redox H2O2 prof	Measles CPE	FLuc act counter
COC(=O)c1sccc1-c1ccc(C(=O)Nc2cccc(Cl)c2)o1	-0.3	0.5	-0.2	-3.1	5.7	1
CCCCOc1ccc(C(=O)N2CCCC2C(=O)O)cc1 (configuration not stated)	-0.3	-2.7	-5.9	0.0	48.5*	1.1
CC/C(=N\NC(=O)c1cccnc1)c1ccc2c(c1)OCCO2	1.2	15.2	2.4	-0.9	.	1
CCC(=O)Oc1ccc(NC(=O)c2ccco2)cc1	0.3	1.0	60.9*	-0.3	.	0.4
O=C(NCCOc1ccccc1F)c1cc(F)c(F)cc1Cl	-1.5	0.9	10.1	-0.3	33.2*	0.9
CC(C)(C)NCc1ccc(OCc2cccs2)cc1	1.0	8.2	0.2	-0.9	.	1
Clc1ccc(/C=C/c2nc3ccccc3[nH]2)cc1	0.0	-0.3	96.0*	1.8	6.8	0
O=C(N/N=C\c1ccc(F)cc1)c1ccc(F)cc1	0.0	10.1	58.4*	-0.1	.	0.4
O=C(Nc1ccc2c(c1)OCCO2)c1c(F)cccc1F	0.5	29.2	40.3	0.2	7.5	0.6
Cc1ccc(C)c(N2CCN(c3ncnc4c3cnn4-c3ccccc3)CC2)c1	0.2	1.1	7.0	0.2	51.0*	0.9
Cc1nc(Cl)c(C(=O)NC(=O)Nc2cccc(C(F)(F)F)c2)c(C)c1[N+](=O)[O-]	-0.1	-0.1	-0.6	-1.0	16.4	1
CC(C)(C)CC(=O)Nc1ccc(S(=O)(=O)N2CCCC2)cc1	0.1	-0.4	3.4	0.0	.	1
COc1ccc(CCNC(=O)CN(C)S(=O)(=O)c2cccs2)cc1OC	0.6	4.4	-4.8	-0.1	35.9*	1
O=C(/C=C/Nc1ccc(Br)cc1F)c1ccccc1	0.2	8.2	95.8*	0.5	24.3	0
CC(C)c1ccc2oc3nc(N)c(C(=O)O)cc3c(=O)c2c1	.	1.6	94.8*	.	.	0.1
CCOc1ccc(-c2nnn(CC(=O)c3ccc4c(c3)OCCO4)n2)cc1	0.0	0.7	2.1	0.6	9.4	1
C=CCOc1ccccc1CNc1cccc(F)c1	-0.6	-1.9	-7.4	-0.6	32.5	1.1
CCOC(=O)c1ccc(N/C=C/C(=O)c2ccco2)cc1	0.3	8.7	61.6*	0.3	4.6	0.4
O=C(/C=C/Nc1ccc(F)cc1)c1ccc(Br)cc1	0.1	3.6	38.8	-1.6	.	0.6
CSc1ccc(/C=N/NC(=O)c2cccc(O)c2)cc1	-0.2	0.4	91.1*	-4.0	4.5	0.1
Cn1c(=O)[nH]c(=O)c2c1nc(N1CCCCCC1)n2CCN1CCCCCC1	0.9	24.3	-5.8	-2.3	38.6*	1.1
Clc1ccc(/C=C/c2nc3ccccc3[nH]2)c(Cl)c1	0.1	1.1	96.5*	-3.3	7.9	0
CCOc1ccc2nc(/N=C/c3c(C)[nH]n(-c4ccc(C)cc4)c3=O)sc2c1	-1.0	-4.2	65.4*	0.0	7.0	0.3
CCOC(=O)c1sc(/N=C/c2ccc(O)cc2O)cc1C	-0.9	-6.4	86.1*	-0.2	8.7	0.1
CCc1nnc(NC(=O)c2ccc(OC)cc2)s1	1.6	11.5	83.2*	-0.5	.	0.2

Screening data (PubChem BioAssay)
